Columns and labels:
[1] = AUC (0 to infinity) in monkey at 20 mg/kg, iv administered as bolus dose by HPLC method; format: ADME, organism-based, Macaca mulatta; parameters: dose 20 mg/kg, time infinity, route intravenous; details: rhesus monkey, in vivo
How it was run: (§1)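 Three monkeys per group received a single iv bolus of 20 mg/kg (1 mL/kg). Plasma levels were measured by HPLC. AUC0-∞, CLtot and T1/2 came from a 2-compartment fit.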

[2] = Half life in monkey at 20 mg/kg, iv administered as bolus dose by HPLC method; format: ADME, organism-based, Macaca mulatta; details: rhesus monkey, in vivo; how it was run: as §1
[3] = Total clearance in monkey at 20 mg/kg, iv administered as bolus dose by HPLC method; format: ADME, organism-based, Macaca mulatta; details: rhesus monkey, in vivo; how it was run: as §1
[4] = Protein binding in ICR mouse plasma after 30 mins by ultra-filtration method; format: ADME, cell-free; details: read-out: PPB (converted)
How it was run: (§2)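 Mouse or monkey plasma was adjusted to pH 7 with CO2 and spiked with compound to a final 10 µg/ml. It was incubated 30 min at 37 °C, then ultrafiltered by centrifugation at 3200 rpm for 30 min at 25 °C. Free drug in the filtrate was measured by bioassay to give the bound fraction.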

[5] = Protein binding in cynomolgus monkey plasma after 30 mins by ultra-filtration method; format: ADME, cell-free, Macaca fascicularis; details: read-out: PPB (converted); how it was run: as §2
[6] = test system: Staphylococcus aureus; experiment: Antibacterial activity against Staphylococcus aureus SMITH after 20 hrs by agar dilution method; format: functional
How it was run: (§3)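 Agar dilution MIC on Sensitivity Disk Agar-N with 2-fold serial drug dilutions. Overnight Mueller Hinton broth cultures were diluted to about 10^6 CFU/mL, and 1 µL spots were applied. Plates were incubated 20 h at 37 °C before scoring.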

[7] = test system: Streptococcus pneumoniae; experiment: Antibacterial activity against penicillin-resistant Streptococcus pneumoniae SR16675 after 20 hrs by agar dilution method; format: functional; details: SR16675, 20 h
How it was run: (§4)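 Agar dilution on Sensitivity Disk Agar-N. Overnight Mueller Hinton broth cultures were diluted to about 10^6 CFU/mL, and 1 µL spots were placed on agar plates holding 2-fold serial dilutions of antibiotic. Plates were incubated 20 h at 37 °C and then MICs were scored.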

[8] = test system: Streptococcus pneumoniae; experiment: Antibacterial activity against penicillin-resistant Streptococcus pneumoniae SR16750 after 20 hrs by agar dilution method; format: functional; details: SR16750, 20 h; how it was run: as §4
[9] = test system: Haemophilus influenzae; experiment: Antibacterial activity against beta-lactamase non-producing penicillin-resistant Haemophilus influenzae SR11435 after 20 hrs by agar dilution method; format: functional; details: SR11435, 20 h; how it was run: as §4
[10] = test system: Haemophilus influenzae; experiment: Antibacterial activity against beta-lactamase non-producing penicillin-resistant Haemophilus influenzae SR24106 after 20 hrs by agar dilution method; format: functional; details: SR24106, 20 h; how it was run: as §4
[11] = test system: Moraxella catarrhalis; experiment: Antibacterial activity against Moraxella catarrhalis SR24290 after 20 hrs by agar dilution method; format: functional; details: SR24290, 20 h; how it was run: as §3
[12] = test system: Escherichia coli; experiment: Antibacterial activity against Escherichia coli NIHJ JC-2 after 20 hrs by agar dilution method; format: functional; details: NIHJ JC-2, 20 h; how it was run: as §3
[13] = Half life in mouse at 20 mg/kg, iv administered as bolus dose by band-culture bioassay; details: in vivo
[14] = Total clearance in mouse at 20 mg/kg, iv administered as bolus dose by band-culture bioassay; details: in vivo
[15] = AUC (0 to infinity) in mouse at 20 mg/kg, iv administered as bolus dose by band-culture bioassay; details: in vivo

| SMILES | AUC [1] [ng·h/mL] | half-life [2] [min] | clearance [3] [mL/min/kg] | fraction unbound at 0.5 h [4] | fraction unbound at 0.5 h [5] | MIC [6] [µg/mL] | MIC [7] [µg/mL] | MIC [8] [µg/mL] | MIC [9] [µg/mL] | MIC [10] [µg/mL] | MIC [11] [µg/mL] | MIC [12] [µg/mL] | half-life [13] [min] | clearance [14] [mL/min/kg] | AUC(0-inf) [15] [ng·h/mL] |
| --- | --- | --- | --- | --- | --- | --- | --- | --- | --- | --- | --- | --- | --- | --- | --- |
| CCO/N=C(\C(=O)N[C@@H]1C(=O)N2C(C(=O)[O-])=C(/C=C/C[n+]3ccc(-c4c[nH]c(/C([O-])=N/C#N)c4)cc3)CS[C@H]12)c1csc(N)n1.[Na+] | 20200 | 255 | 0.84 | 0.75 | 0.3 | 0.25 | 0.125 | 0.25 | 0.063 | 0.125 | 8 | 0.125 | 55.8 | 18.9 | 17600 |
| CCO/N=C(\C(=O)N[C@@H]1C(=O)N2C(C(=O)[O-])=C(C=CC[n+]3ccc(-c4cc(/C([O-])=N/C#N)[nH]n4)cc3)CS[C@H]12)c1csc(N)n1.[Na+] |  |  |  | 0.76 |  | 0.25 | 0.25 | 0.5 | 0.125 | 0.25 | 1 | 0.125 | 51 | 19.1 | 17400 |
| CCO/N=C(\C(=O)N[C@@H]1C(=O)N2C(C(=O)[O-])=C(/C=C/C[n+]3cccc(/C([O-])=N/C#N)c3)CS[C@H]12)c1csc(N)n1.[Na+] | 9500 | 79.8 | 1.79 | 0.94 | 0.67 | 0.5 | 0.25 | 0.5 | 0.063 | 0.125 | 2 | 0.125 | 33 | 23.7 | 14100 |
| CO/N=C(\C(=O)N[C@@H]1C(=O)N2C(C(=O)[O-])=C(C[n+]3ccc(-c4cc(/C([O-])=N/C#N)[nH]n4)cc3)CS[C@H]12)c1csc(N)n1.[Na+] (stereo in doubt) |  |  |  | 0.85 |  | 1 | 0.25 | 0.5 | 0.063 | 0.25 | 2 | 0.25 | 54.6 | 18.4 | 18100 |
| CCO/N=C(\C(=O)N[C@@H]1C(=O)N2C(C(=O)[O-])=C(/C=C/C[n+]3ccc(-c4cc(/C([O-])=N/C#N)n(C)c4)cc3)CS[C@H]12)c1csc(N)n1.[Na+] | 32100 | 245 |  | 0.67 | 0.23 | 0.5 | 0.25 | 0.5 | 0.063 | 0.125 | 8 | 0.25 | 52.2 | 12.8 | 26000 |
| CCO/N=C(\C(=O)N[C@@H]1C(=O)N2C(C(=O)[O-])=C(/C=C\C[n+]3ccc(-c4cc(/C([O-])=N/C#N)[nH]n4)cc3)CS[C@H]12)c1csc(N)n1.[Na+] |  |  |  |  |  | 0.25 | 0.5 | 1 | 0.25 | 0.5 | 1 | 0.125 |  |  |  |
| CCO/N=C(\C(=O)N[C@@H]1C(=O)N2C(C(=O)[O-])=C(/C=C/C[n+]3ccc(-c4cc(/C([O-])=N/C#N)n(C)n4)cc3)CS[C@H]12)c1csc(N)n1.[Na+] | 21800 | 178 | 0.81 | 0.59 | 0.41 | 0.5 | 0.125 | 0.5 | 0.063 | 0.25 | 8 | 0.25 | 49.2 | 13.2 | 21300 |
| CCCO/N=C(\C(=O)N[C@@H]1C(=O)N2C(C(=O)[O-])=C(C[n+]3ccc(-c4cc(/C([O-])=N/C#N)[nH]n4)cc3)CS[C@H]12)c1csc(N)n1.[Na+] (stereo in doubt) |  |  |  | 0.63 |  | 0.5 | 0.25 | 0.5 | 0.063 | 1 | 1 | 1 | 58.8 | 37.4 | 8900 |
| CCO/N=C(\C(=O)N[C@@H]1C(=O)N2C(C(=O)[O-])=C(/C=C/C[n+]3ccc(-c4csc(/C([O-])=N/C#N)n4)cc3)CS[C@H]12)c1csc(N)n1.[Na+] | 48000 | 310 |  | 0.69 | 0.23 | 0.5 | 0.125 | 0.25 | 0.063 | 0.25 | 2 | 0.125 | 44.4 | 12.2 | 27400 |
| N#C/N=C(\[O-])c1cc(-c2cc[n+](CC3=C(C(=O)[O-])N4C(=O)[C@@H](NC(=O)/C(=N\OCCF)c5csc(N)n5)[C@H]4SC3)cc2)n[nH]1.[Na+] (stereo in doubt) |  |  |  | 0.76 |  | 1 | 0.25 | 0.5 | 0.063 | 0.125 | 1 | 0.25 | 63.6 | 26.2 | 12700 |
| CCO/N=C(\C(=O)N[C@@H]1C(=O)N2C(C(=O)[O-])=C(C[n+]3ccc(-c4cc(/C([O-])=N/C#N)[nH]n4)cc3)CS[C@H]12)c1csc(N)n1.[Na+] (stereo in doubt) |  |  |  | 0.77 |  | 1 | 0.25 | 0.5 | 0.063 | 0.25 | 0.5 | 0.5 | 68.4 | 30.8 | 10800 |
| CCO/N=C(\C(=O)N[C@@H]1C(=O)N2C(C(=O)[O-])=C(C[n+]3ccc(-c4cc(/C([O-])=N/C#N)[nH]n4)cc3)CS[C@H]12)c1nc(N)sc1Cl.[Na+] |  |  |  | 0.43 |  | 1 | 0.125 | 0.25 | 0.25 | 2 | 0.125 | 2 | 35.4 | 8 | 41500 |
